Assay outcomes: PubChem, several laboratories
M1 agonist – agonists of M1 muscarinic receptor | CHO-M1 cells, Fluo-4 calcium fluorescence, agonist mode; hits give high values | 64,000 compounds, 3% hits | B-score at 10 µM;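 active means fluorescence rise, raw or as B-score row- and column-corrected plate score, outside the 99.7% band of its plate's samples, either direction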
D1 allo mod – allosteric modulators of human D1 dopamine receptor. P21728. HEK293 D1, CRE-luciferase, dopamine EC30 potentiation; actives deviate in either direction. B-score at 10 µM. 58,000 compounds, 5.9% hits;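 active means luminescence count or its row- and column-corrected plate score outside the 99.7% band of the plate's sample wells, on either side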
M1 antagonist – M1 muscarinic receptor (rat) antagonism; P08482; CHO-M1 cells, Fluo-4 calcium, ACh EC80 antagonist mode; hits give low values; B-score at 10 µM; 64,000 compounds, 3.4% hits; AID 628;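 active means calcium fluorescence response, raw or row-and-column corrected B-score, differing from the plate sample mean either way at a set confidence level, mostly lower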
S1P3 ag – S1P3 (human) receptor agonism | AID 373 | S1P3 NFAT-BLA reporter cells, FRET ratio; relative to 1 µM S1P, basal subtracted | Q99500 | activation, % at 4.5 µM | 60,000 compounds, 0.1% hits;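 active means activation above the screen-wide mean plus 3 SD, cut at about 4.5% in these data, passing the limit was not always enough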
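Assay system: stable CHO line with human S1P3, Gα16, NFAT-BLA reporter; Detection: FRET β-lactamase substrate fluorescence, excitation 405 nm, 460/535 nm emission ratio, background-subtracted; Read-out: percent activation versus median 1 µM S1P response, basal-subtracted, per plate; Incubation: cells plated overnight, compound 4 h 37 °C, substrate 2 h RT.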
S1P1 ag-PAM – S1P1 (human) agonism or agonism potentiation | 56,000 compounds, 0.57% hits | activation, % at 9.5 µM | S1P1 CRE-bla cells, forskolin, beta-lactamase FRET, potentiator mode; S1P1 agonist co-added at EC20, 2 nM; 100% = saturating reference agonist, 0% = basal;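 active means activation above a cutoff set at the mean activation of all tested compounds plus 3 SD, cut at about 54% in these data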;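 further: forskolin at 4 µM as EC80 and the EC20 agonist is SEW2871; 100% = SEW2871 at its EC100 plus forskolin at EC80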
Target sequence (P21453 whole entry, looked up): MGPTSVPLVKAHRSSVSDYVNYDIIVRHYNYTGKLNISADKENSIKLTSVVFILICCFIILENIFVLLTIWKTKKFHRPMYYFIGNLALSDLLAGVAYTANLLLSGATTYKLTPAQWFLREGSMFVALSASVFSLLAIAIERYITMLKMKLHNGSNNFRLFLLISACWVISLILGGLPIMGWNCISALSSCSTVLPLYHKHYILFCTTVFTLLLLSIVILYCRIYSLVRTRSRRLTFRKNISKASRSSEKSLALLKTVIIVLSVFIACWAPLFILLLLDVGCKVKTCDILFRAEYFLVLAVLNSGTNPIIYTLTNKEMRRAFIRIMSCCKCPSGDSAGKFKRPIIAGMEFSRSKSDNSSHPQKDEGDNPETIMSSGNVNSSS
M1 antag conf – confirmation of rat M1 muscarinic receptor antagonists; CHO-M1 cells, Fluo-4 calcium, ACh EC80 antagonism; hits give low values; shares compounds with M1 antagonist; 1,700 compounds, 43% hits; calcium response (max-min fluorescence) at 10 µM;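 active means calcium response below the same-plate mean of wells given acetylcholine alone at its 80%-effect dose, minus 3 SD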;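 further: raw fluorescence intensity difference in arbitrary instrument units and not normalized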
mGluR4 antag – selectivity test for M1 antagonists: human mGluR4 receptor; shares compounds with M1 antagonist; CHO-mGluR4 calcium flux, Fluo-4 fluorescence, glutamate EC80; hits give low values; fluorescence response (max-min) at 10 µM; 1,700 compounds, 0.9% hits; AID 678;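 active means fluorescence response below the plate's average for near-maximal glutamate wells, less 3 SD of those wells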;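 further: raw unnormalized fluorescence span taken in the window right after glutamate addition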
The depositor's hits bear a star; . = no result given. Compounds with a hit are over-represented: about 11% of the library has one in this group of screens.

SMILES	M1 agonist	D1 allo mod	M1 antagonist	S1P3 ag	S1P1 ag-PAM	M1 antag conf	mGluR4 antag
CCOC(=O)C1=C(C)NC(=O)C(C(N)=O)C1c1ccccc1 (stereo not given)	-0.021	0.62	0.23	-1	-24	.	.
Cc1noc(C)c1CSc1nc2ccccc2n1CCc1ccccc1	0.39	2	-3.8*	0	-45	572	239
CCOC(=O)c1snc(C(=O)NC2CCCCC2)c1N	0.24	0.38	-2.7*	-1	19	641	206
COc1ccc(CCn2c(=N)c(C(=O)NCc3ccco3)cc3c(=O)n4ccccc4nc32)cc1	0.7	-3.7*	-2.7*	-4	-17	540	229
CC(=O)Nc1ccc(NC(=O)CSC2=NCCS2)cc1	-0.45	-0.1	-1.5	0	-1	.	.
CCOC(=O)C1CCN(c2nc(C)nc3c2oc2ccccc23)CC1	0.9	.	-0.98	.	.	.	.
CCOC(=O)N1CCC(NC(=O)CN2C(=O)C(CC)Oc3ccc(C)cc32)CC1 (stereo not given)	-0.43	1.1	-5.7*	-1	-6	665	204
COc1ccc(Cn2c(O)cc(=O)[nH]c2=O)cc1	-0.24	.	0.14	-1	22	.	.
Cc1ccc(C2C(C#N)=C(N)Oc3c2oc(CO)cc3=O)o1 (stereo not given)	0.2	0.11	-0.6	0	8	.	.
CN1CCCN(C(c2ccccc2)c2ccc(Cl)cc2)CC1 (stereo not given)	0.81	-3.3	-16*	-2	26	14*	214
COc1cc(C2N(c3ccc(Cl)cc3)C(=O)C3CCCN32)cc(OC)c1OC (stereo not given)	-0.4	1	0.029	1	-17	.	.
O=C1CN(C(=O)CN2CCCC2)C(c2ccccc2)c2cc(Br)ccc2N1 (stereo not given)	-0.25	-0.68	-2.8*	0	2	473	305
CCc1cc2c(SCC(=O)C(C#N)=C3N(C)c4ccccc4N3C)ncnc2s1	1.1	-2.8	-0.054	0	15	.	.
Cc1cc(C)n(CC(=O)n2c3ccccc3c3ccccc32)n1	.	2	.	-1	-56	.	.
CC(C)C(NC(=O)OC(C)(C)C)C(=O)N1CCCC1C(=O)NC(Cc1ccccc1)C(N)=O (stereo not given)	-0.3	0.82	0.0053	1	6	.	.
CCOC(=O)c1cccc(NC(=O)CCc2nc(-c3ccc(C)cc3)no2)c1	0.47	-0.085	-0.33	-1	-17	.	.
COc1cc2c(cc1OC)-c1cc(N3CCCc4ccccc43)nc(=O)n1CC2	0.69	.	-0.089	2	-25	.	.
CN(C)S(=O)(=O)c1cccc(CSc2cccc[n+]2[O-])c1	0.77	-0.63	-2.2*	0	-12	666	184
COc1ccc(N2C(=O)C(Cl)=C(Nc3c(C)n(C)n(-c4ccccc4)c3=O)C2=O)cc1	-0.0043	-0.084	-3.8*	-1	-12	427*	254
CC(=O)NCCn1c(SCC#N)nc2ccccc2c1=O	1.5	-0.15	0.22	0	0	.	.
C=CCSc1nnc(NC(=O)CSc2nc3ccccc3o2)s1	-0.48	-0.35	-2.1	-1	9	.	.
O=C(COC(=O)CCC(=O)Nc1nccs1)NCc1ccco1	-0.0097	0.45	0.54	-1	6	.	.
COc1cccc(CN2CCCN(S(=O)(=O)c3ccc(Br)cc3)CC2)c1	1.6	0.55	-10*	0	31	301*	260
COc1ccc(S(=O)(=O)N2CCCC2C(=O)Nc2nnc(-c3cccnc3)s2)cc1 (stereo not given)	-0.56	0.97	-1.9*	-1	-12	583	270
N#Cc1cn(Cc2ccccc2)c2ccccc12	-0.64	0.053	-1.9*	0	19	582	239
SMILES	M1 agonist	D1 allo mod	M1 antagonist	S1P3 ag	S1P1 ag-PAM	M1 antag conf	mGluR4 antag
c1ccc(-n2nnnc2Sc2n[nH]c(-c3ccncc3)n2)cc1	0.39	-0.03	0.91	-1	1	.	.
O=c1c(CN2CCN(Cc3ccccc3)CC2)coc2ccc(Cl)cc12	-0.83	-0.67	-4.2*	-2	-13	365*	194
Cc1ccc(C(=O)CC2(O)C(=O)N(C)c3ccc(Br)cc32)c(C)c1 (stereo not given)	-0.38	-0.16	-2.2*	-2	9	642	186
O=c1c2ccccc2[nH]c(=S)n1CCCN1CCN(C2CCCCC2)CC1	0.24	-0.84	-2.3*	-1	-6	485*	232
COC(=O)c1cn(CC(=O)NC2CCCCC2)c2ccccc12	0.33	0.13	-2*	0	3	572	219
COC(=O)NCCOC(=O)N(O)c1ccc(Br)cc1	.	.	.	-1	8	.	.
CCOC(=O)CC1C(=O)NCCN1C(=O)Nc1ccccc1 (stereo not given)	0	0.41	-2.2*	-1	20	640	261
COC(=O)c1sc(S(=O)(=O)N2CCCCC2)c(C(=O)OC)c1C	-0.044	-1.2	-4.5*	-1	-2	248*	200
Cc1nn(-c2ccc(F)cc2)c(C)c1NS(=O)(=O)c1ccc(Cl)cc1	1.1	0.58	-0.25	1	8	.	.
CCOC(=O)NC(Nc1sc2c(c1C(=O)OC)CCN(C)C2)(C(F)(F)F)C(F)(F)F	0.76	-0.7	-1.4*	-5	0	443	217
COc1cccc2c(=O)n(CC(=O)N3CCCc4ccccc43)ccc12	-1.3	-0.26	0.32	-1	-1	.	.
Nc1nc2ccccc2n1/N=C/c1ccc(Br)cc1	-1	0.023	-6.7*	0	-22	707	220
CCN(CC)CCCNC(=O)c1c(O)c2c([nH]c1=O)CCCC2	-1	-0.81	-0.61	1	2	.	.
CCn1c(=O)cc(OCC(=O)Nc2ccccc2N2CCN(C)CC2)c2ccccc21	-0.041	-0.9	-2	0	-59	.	.
CN1CCN(c2ccccc2NC(=O)c2ccc(OCc3ccccc3)cc2)CC1	4.2	-4.6*	-2.2*	-1	-3	403*	277
CC(C)(C)n1nnnc1C(c1cccs1)N(Cc1ccccc1)Cc1cccnc1 (stereo not given)	-0.23	-0.33	-4.7*	0	9	377*	236
O=C(C1CCN(S(=O)(=O)c2ccc(F)cc2)CC1)N1CCOCC1	0.8	-0.38	0.9	-1	-20	.	.
CC(C)(C)n1ncc2c(=O)n(Cc3ccc(Cl)cc3Cl)cnc21	0.0054	2	-0.12	-1	-23	.	.
Cc1c(NS(=O)(=O)c2cccc3nsnc23)c(=O)n(-c2ccccc2)n1C	0.089	0.099	-0.25	-3	14	.	.
Cc1cccc2cc(CN(CCCO)C(=O)Nc3cccc(Cl)c3)c(=O)[nH]c12	-0.0031	.	0.17	-1	-5	.	.
Cc1noc(/C=C/N(C)C)c1S(=O)(=O)N1CCCC(C(=O)NC2CCCCC2)C1 (stereo not given)	-0.86	0.81	-2.3*	0	-30	477	216
CCOc1ccc(S(=O)(=O)n2c(C)nc3ccccc32)cc1	-0.073	-1.6	-2.6*	0	-18	202*	243
Cc1noc(NS(=O)(=O)c2ccc(NC(=O)Nc3ccc(Cl)c(Cl)c3)cc2)c1C	0.15	-2.6	0.84	-2	5	.	.
